Measurements published in ChEMBL document CHEMBL4665666, “Discovery and characterization of trypanocidal cysteine protease inhibitors from the 'malaria box'” (Eur J Med Chem, 2019).

Columns and labels:
[1] = system: Schistosoma mansoni; test: Inhibition of recombinant Schistosoma mansoni SmCB1 expressed in Pichia pastoris at 5 uM using Z-FR-AMC as substrate and measured at 23 sec interval for 30 mins without preincubation by fluorimetric analysis relative to control
Summary of the method: (§1)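 SmCB1 (recombinant, 8 nM) in 0.1 M sodium acetate pH 5.5 with 0.01% Triton X-100 and 4 mM β-mercaptoethanol. Compound at 5 µM, either not pre-incubated or pre-incubated 10 min with enzyme. Z-FR-AMC 20 µM, fluorescence 340/440 nm every 23 s for 30 min. Inhibition is versus DMSO, with E-64 control; each condition in duplicate.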

[2] = system: Schistosoma mansoni; test: Inhibition of recombinant Schistosoma mansoni SmCB1 expressed in Pichia pastoris at 5 uM using Z-FR-AMC as substrate preincubated for 10 mins followed by substrate addition and measured at 23 sec interval for 30 mins by fluorimetric analysis relative to control; summary of the method: as §1
[3] = target: Rhodesain (Trypanosoma brucei rhodesiense) (UniProt Q95PM0); test: Inhibition of recombinant Trypanosoma brucei rhodesain expressed in Pichia pastoris at 5 uM using Z-FR-AMC as substrate preincubated for 10 mins followed by substrate addition and measured at 12 sec interval for 5 mins by fluorimetric analysis relative to control; conditions: time 15.0 min
Rhodesain (Trypanosoma brucei rhodesiense), sequence (Q95PM0 1-450): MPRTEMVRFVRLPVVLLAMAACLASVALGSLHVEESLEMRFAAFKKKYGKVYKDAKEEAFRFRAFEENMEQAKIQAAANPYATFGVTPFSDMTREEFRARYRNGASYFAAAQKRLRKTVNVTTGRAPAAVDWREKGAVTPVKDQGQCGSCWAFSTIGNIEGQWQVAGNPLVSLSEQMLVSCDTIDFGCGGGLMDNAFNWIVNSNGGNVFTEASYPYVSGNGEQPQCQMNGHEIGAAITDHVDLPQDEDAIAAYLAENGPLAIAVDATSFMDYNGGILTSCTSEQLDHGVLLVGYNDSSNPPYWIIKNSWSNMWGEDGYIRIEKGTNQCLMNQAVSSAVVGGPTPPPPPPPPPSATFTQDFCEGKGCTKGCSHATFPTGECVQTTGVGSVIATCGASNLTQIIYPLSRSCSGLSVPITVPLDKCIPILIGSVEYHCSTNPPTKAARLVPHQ
Summary of the method: (§2)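 Recombinant rhodesain or cruzain (1 nM) in 0.1 M sodium acetate pH 5.5, 0.01% Triton X-100, 1 mM β-mercaptoethanol. Compound at a single concentration, either without or after 10 min enzyme pre-incubation. Inhibition is relative to DMSO, with E-64 as positive control. Done in duplicate (primary screen) or triplicate.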

[4] = target: Cruzipain (Trypanosoma cruzi) (UniProt P25779); test: Inhibition of recombinant Trypanosoma cruzi cruzain at 5 uM using Z-FR-AMC as substrate and measured at 12 sec interval for 5 mins without preincubation by fluorimetric analysis relative to control; summary of the method: as §2
Cruzipain (Trypanosoma cruzi), sequence (P25779 123-467 limits assumed): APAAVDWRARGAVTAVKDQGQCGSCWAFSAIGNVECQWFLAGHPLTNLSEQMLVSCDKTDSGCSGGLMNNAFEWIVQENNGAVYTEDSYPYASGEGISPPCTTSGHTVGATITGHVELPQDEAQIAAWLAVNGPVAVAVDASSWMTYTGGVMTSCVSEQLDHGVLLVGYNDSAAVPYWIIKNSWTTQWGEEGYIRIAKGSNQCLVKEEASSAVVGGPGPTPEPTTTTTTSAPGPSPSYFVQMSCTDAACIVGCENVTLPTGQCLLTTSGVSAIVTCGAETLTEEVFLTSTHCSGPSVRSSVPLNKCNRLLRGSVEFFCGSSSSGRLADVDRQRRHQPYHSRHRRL

[5] = target: Cruzipain (Trypanosoma cruzi) (UniProt P25779); test: Inhibition of recombinant Trypanosoma cruzi cruzain at 5 uM using Z-FR-AMC as substrate preincubated for 10 mins followed by substrate addition and measured at 12 sec interval for 5 mins by fluorimetric analysis relative to control; conditions: time 15.0 min; summary of the method: as §2
[6] = target: Cruzipain (Trypanosoma cruzi) (UniProt P25779); test: Inhibition of recombinant Trypanosoma cruzi cruzain at 10 uM using Z-FR-AMC as substrate preincubated for 10 mins followed by substrate addition and measured at 12 sec interval for 5 mins by fluorimetric analysis relative to control; conditions: time 15.0 min
Summary of the method: as §2, with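 “pre-incubation. Z-FR-AMC 2.5 µM, read at 340/440 nm every 12 s for 5 min.” for “pre-incubation.”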

[7] = target: Cruzipain (Trypanosoma cruzi) (UniProt P25779); test: Inhibition of recombinant Trypanosoma cruzi cruzain at 10 uM using Z-FR-AMC as substrate and measured at 12 sec interval for 5 mins without preincubation by fluorimetric analysis relative to control
Summary of the method: as §2, with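 “pre-incubation. Z-FR-AMC 2.5 µM, read at 340/440 nm every 12 s for 5 min.” for “pre-incubation.”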

[8] = target: Rhodesain (Trypanosoma brucei rhodesiense) (UniProt Q95PM0); test: Inhibition of recombinant Trypanosoma brucei rhodesain expressed in Pichia pastoris at 5 uM using Z-FR-AMC as substrate and measured at 12 sec interval for 5 mins without preincubation by fluorimetric analysis relative to control; summary of the method: as §2
[9] = target: Rhodesain (Trypanosoma brucei rhodesiense) (UniProt Q95PM0); test: Inhibition of recombinant Trypanosoma brucei rhodesain expressed in Pichia pastoris at 10 uM using Z-FR-AMC as substrate preincubated for 10 mins followed by substrate addition and measured at 12 sec interval for 5 mins by fluorimetric analysis relative to control; conditions: time 15.0 min
Summary of the method: as §2, with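 “pre-incubation. Z-FR-AMC 2.5 µM, read at 340/440 nm every 12 s for 5 min.” for “pre-incubation.”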

[10] = target: Rhodesain (Trypanosoma brucei rhodesiense) (UniProt Q95PM0); test: Inhibition of recombinant Trypanosoma brucei rhodesain expressed in Pichia pastoris at 10 uM using Z-FR-AMC as substrate and measured at 12 sec interval for 5 mins without preincubation by fluorimetric analysis relative to control
Summary of the method: as §2, with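 “pre-incubation. Z-FR-AMC 2.5 µM, read at 340/440 nm every 12 s for 5 min.” for “pre-incubation.”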

[11] = target: Rhodesain (Trypanosoma brucei rhodesiense) (UniProt Q95PM0); test: Inhibition of recombinant Trypanosoma brucei rhodesain expressed in Pichia pastoris at 20 uM using Z-FR-AMC as substrate and measured at 12 sec interval for 5 mins without preincubation by fluorimetric analysis relative to control
Summary of the method: (§3)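 Run with no pre-incubation or with 10 min enzyme-compound pre-incubation. Fluorescence read at 340/440 nm. Concentration was set by solubility under assay conditions. Inhibition is against DMSO, with E-64 as positive control; triplicate.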

[12] = system: Trypanosoma brucei rhodesiense; test: Trypanocidal activity against Trypanosoma brucei rhodesiense STI B900 assessed as reduction in parasite viability; type: functional, organism-based
[13] = target: Cruzipain (Trypanosoma cruzi) (UniProt P25779); test: Inhibition of recombinant Trypanosoma cruzi cruzain at 20 uM using Z-FR-AMC as substrate preincubated for 10 mins followed by substrate addition and measured at 12 sec interval for 5 mins by fluorimetric analysis relative to control; conditions: time 15.0 min
Summary of the method: as §2, with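 “pre-incubation. Z-FR-AMC 2.5 µM, read at 340/440 nm every 12 s for 5 min.” for “pre-incubation.”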

[14] = target: Cruzipain (Trypanosoma cruzi) (UniProt P25779); test: Inhibition of recombinant Trypanosoma cruzi cruzain at 20 uM using Z-FR-AMC as substrate and measured at 12 sec interval for 5 mins without preincubation by fluorimetric analysis relative to control
Summary of the method: as §2, with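 “pre-incubation. Z-FR-AMC 2.5 µM, read at 340/440 nm every 12 s for 5 min.” for “pre-incubation.”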

[15] = target: Rhodesain (Trypanosoma brucei rhodesiense) (UniProt Q95PM0); test: Inhibition of recombinant Trypanosoma brucei rhodesain expressed in Pichia pastoris at 20 uM using Z-FR-AMC as substrate preincubated for 10 mins followed by substrate addition and measured at 12 sec interval for 5 mins by fluorimetric analysis relative to control; conditions: time 15.0 min; summary of the method: as §3
[16] = system: Trypanosoma brucei brucei; test: Trypanocidal activity against Trypanosoma brucei brucei Squib 427 assessed as reduction in parasite viability; type: functional, organism-based
[17] = system: Trypanosoma cruzi; test: Trypanocidal activity against Trypanosoma cruzi Tulahuen C4 assessed as reduction in parasite viability; type: functional, organism-based
[18] = target: Cruzipain (Trypanosoma cruzi) (UniProt P25779); test: Inhibition of recombinant Trypanosoma cruzi cruzain at 100 uM preincubated for 10 mins in absence of Triton X-100 relative to control
Summary of the method: (§4)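 To test detergent sensitivity, cruzain was pre-incubated 10 min at room temperature with compound with no Triton X-100, 0.01% or 0.1% Triton X-100. Cleavage of Z-FR-AMC was then followed at pH 5.5 in acetate buffer. Percent inhibition was compared across detergent levels.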

[19] = target: Rhodesain (Trypanosoma brucei rhodesiense) (UniProt Q95PM0); test: Inhibition of recombinant Trypanosoma brucei rhodesain expressed in Pichia pastoris at 100 uM using Z-FR-AMC as substrate and measured at 12 sec interval for 5 mins without preincubation by fluorimetric analysis relative to control; summary of the method: as §3
[20] = target: Cruzipain (Trypanosoma cruzi) (UniProt P25779); test: Inhibition of recombinant Trypanosoma cruzi cruzain at 100 uM preincubated for 10 mins in presence of 0.1% Triton X-100 relative to control; summary of the method: as §4
[21] = target: Cruzipain (Trypanosoma cruzi) (UniProt P25779); test: Inhibition of recombinant Trypanosoma cruzi cruzain at 100 uM preincubated with BSA for 5 mins followed by incubation with enzyme for 5 mins followed by substrate addition relative to control; conditions: time 10.0 min
Summary of the method: (§5)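 For BSA sensitivity, compound was held 5 min with BSA (2 mg/mL in 0.001% Triton X-100), then 5 min with 1 nM cruzain, before substrate was added and activity monitored. Parallel runs omitted BSA under otherwise identical conditions.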

[22] = target: Rhodesain (Trypanosoma brucei rhodesiense) (UniProt Q95PM0); test: Inhibition of recombinant Trypanosoma brucei rhodesain expressed in Pichia pastoris at 100 uM using Z-FR-AMC as substrate preincubated for 10 mins followed by substrate addition and measured at 12 sec interval for 5 mins by fluorimetric analysis relative to control; conditions: time 15.0 min; summary of the method: as §3
[23] = target: Cruzipain (Trypanosoma cruzi) (UniProt P25779); test: Inhibition of recombinant Trypanosoma cruzi cruzain at 100 uM preincubated for 10 mins in presence of 0.01% Triton X-100 relative to control; summary of the method: as §4
[24] = target: Cruzipain (Trypanosoma cruzi) (UniProt P25779); test: Inhibition of recombinant Trypanosoma cruzi cruzain at 100 uM using Z-FR-AMC as substrate and measured at 12 sec interval for 5 mins without preincubation by fluorimetric analysis relative to control
Summary of the method: as §2, with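 “pre-incubation. Z-FR-AMC 2.5 µM, read at 340/440 nm every 12 s for 5 min.” for “pre-incubation.”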

[25] = target: Cruzipain (Trypanosoma cruzi) (UniProt P25779); test: Inhibition of recombinant Trypanosoma cruzi cruzain at 100 uM using Z-FR-AMC as substrate preincubated for 10 mins followed by substrate addition and measured at 12 sec interval for 5 mins by fluorimetric analysis relative to control; conditions: time 15.0 min
Summary of the method: as §2, with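 “pre-incubation. Z-FR-AMC 2.5 µM, read at 340/440 nm every 12 s for 5 min.” for “pre-incubation.”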

[26] = target: Cruzipain (Trypanosoma cruzi) (UniProt P25779); test: Inhibition of recombinant Trypanosoma cruzi cruzain at 100 uM preincubated with enzyme for 5 mins followed by substrate addition in absence of BSA relative to control; summary of the method: as §5

inhibition [1] | inhibition [2] | Structure (SMILES) | inhibition [3] | inhibition [4] | inhibition [5] | inhibition [6] | inhibition [7] | inhibition [8] | inhibition [9] | inhibition [10] | IC50 [12] | IC50 [16] | also measured
49.7% | 5.2% | CC1(c2ccccc2)Nc2ccccc2-c2nc3ccccc3n21 (stereo not given) |  |  |  |  |  |  |  |  |  |  | 
4.1% | 48% | CC(C)(C)c1ccc(O)c(CNC2CCCCC2)c1 |  |  |  |  |  |  |  |  |  |  | 
0% | 47.3% | Cc1cc(NC(=O)c2cccc(C(F)(F)F)c2)n(-c2nc(-c3ccc4c(c3)OCO4)cs2)n1 | 69.4% | 18.4% | 42% |  |  | 41% |  |  |  |  | 

More lines, now with the values behind:

Structure (SMILES) | inhibition [1] | inhibition [2] | inhibition [3] | inhibition [4] | inhibition [5] | inhibition [6] | inhibition [7] | inhibition [8] | inhibition [9] | inhibition [10] | IC50 [12] | IC50 [16] | also measured
CCOC(=O)c1c(C)n(-c2ccccc2)c2ccc(OC(=O)c3cc(OC)c(OC)c(OC)c3)cc12 |  |  | 74.4% | 36.8% | 51.7% | 19% | 10% | 38.5% | 14% | 4% |  |  | 
Cc1ccc(CN2CCC(C(=O)Nc3ccc(-c4cc5ccccc5[nH]4)cc3)CC2)o1 | 9% | 73% |  |  |  |  |  |  |  |  |  |  | 
Cc1nc2ccccc2c(O)c1CC=C(Cl)Cl |  |  | 77.1% | 61.5% | 99.1% | 11% | 4% | 43.4% | 2% | 5% | 32 µM | 32 µM | inhibition [11]: 4%; inhibition [13]: 7%; inhibition [14]: 3%; inhibition [15]: 3%
CC(=O)c1ccc(NC(=O)CSc2nc(-c3ccccc3Cl)ns2)cc1 |  |  | 67.5% | 55.2% | 76.6% | 23% | 10% | 39.9% | 43% | 10% | 32 µM | 32 µM | IC50 [17]: 32 µM
COCCNCC(O)Cn1c2ccc(Cl)cc2c2cc(Cl)ccc21 (stereo not given) |  |  | 62.4% | 18.4% | 42.1% | 28% | 14% | 33.6% | 3% | 14% | 0.4 µM | 0.7 µM | inhibition [18]: 100%; inhibition [19]: 38%; inhibition [20]: 47.3%; inhibition [21]: 61.3%; inhibition [22]: 48%; inhibition [23]: 25.5%; inhibition [24]: 50%; inhibition [25]: 67%; inhibition [26]: 87.9%
COc1ccc(Br)cc1C1Nc2ccc3ccccc3c2C2=C1C(=O)CC(c1ccccc1)C2 (stereo not given) | 48.3% | 50% | 72.7% | 7% | 37.3% |  |  | 27.6% |  |  |  |  | 
